The record followed here is ChEMBL document CHEMBL1138787, “Synthesis and evaluation of nitrofuranylamides as novel antituberculosis agents” (J Med Chem, 2004).

pIC50: −log10 of the molar value.

In general, pIC50 refers to −log10 of the IC50, conventionally taken in molar units.

The test system of series [1] is Mycobacterium tuberculosis. In words: Activity against Mycobacterium tuberculosis H37Ra. In kind it is functional. In outline: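 Microbroth dilution in microtiter plates. H37Ra grown in Middlebrook 7H9 to OD650 0.4-0.6, then diluted to OD650 0.01. 100 µL of cells added to serial compound dilutions and incubated 37 °C for 8 days, growth read visually. MIC90 taken as wells with >90% growth inhibition; isoniazid positive control on every plate.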

Series [2] deals with UDP-galactopyranose mutase (Mycobacterium tuberculosis, UniProt P9WIQ1). Kind of series: Inhibition of Mycobacterium tuberculosis UDP-galactose mutase expressed in Escherichia coli UDP-6 [3H]- Galf. Set-up: species or system H37Rv. The essentials:
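Reverse-direction radiometric Glf assay on crude soluble enzyme extract, preactivated 30 min at 37 °C in 25 mM MOPS with NADH and FAD. Each 25 µL well held MOPS pH 7.2, MgCl2, NADH, FAD, 2.3 µg protein, 20 pmol UDP-6-[3H]Galf and 1 µL DMSO. Inhibitors at 100-6.3 µM; reaction 5-20 min. Conversion read by HPLC or periodate filter-plate counting; IC50 calculated.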

A short description of series [3]: The protein binding is expressed as percent bound as determined by VolSurf. Type of series: ADME. To be noted: read-out: Protein binding (converted).
For series [4], the system named is Vero. In words: Selectivity is the ratio of cytotoxicity compared to TBMIC. Type of series: functional. In outline: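 Ratio of VERO cell toxicity IC50 to M. tuberculosis H37Ra MIC. VERO monolayers were exposed to 3-fold compound dilutions for 72 h, and viability was read by tetrazolium reduction at 490 nm, with untreated and SDS-lysed cells as 0% and 100%. MIC was by microbroth dilution in 7H9 (OD650 0.01 inoculum), 37 °C for 8 days, with visual 90% growth inhibition.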

Sequence of UDP-galactopyranose mutase (P9WIQ1 whole entry): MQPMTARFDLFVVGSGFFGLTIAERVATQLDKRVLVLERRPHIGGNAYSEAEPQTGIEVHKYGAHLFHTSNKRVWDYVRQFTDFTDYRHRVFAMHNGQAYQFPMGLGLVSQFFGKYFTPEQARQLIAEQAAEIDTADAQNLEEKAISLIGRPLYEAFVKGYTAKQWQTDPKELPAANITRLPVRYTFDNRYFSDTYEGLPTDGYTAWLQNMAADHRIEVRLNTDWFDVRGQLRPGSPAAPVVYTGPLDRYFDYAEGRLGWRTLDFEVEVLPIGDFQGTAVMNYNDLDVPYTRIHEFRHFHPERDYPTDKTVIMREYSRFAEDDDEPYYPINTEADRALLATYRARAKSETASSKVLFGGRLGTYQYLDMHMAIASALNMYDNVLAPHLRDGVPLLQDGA

In series [1], `CN(C(=O)c1ccc([N+](=O)[O-])o1)c1ccccc1` registered a TBMIC of 3.12 µg/mL. Besides, in series [2], the pIC50 is 3.59. Besides, the fraction unbound in series [3] is 0.332. Moreover, the Selectivity index in series [4] is reported as 7.6.
As to `COc1ccc(CCNC(=O)c2ccc([N+](=O)[O-])o2)cc1OC`, in series [1], the TBMIC worked out at 0.4 µg/mL. In series [2], this compound showed a pIC50 of 3.78. Also, the fraction unbound in series [3] is 0.303. Also, in series [4], the Selectivity index was 68.6.
Take `O=C(NC1CCCCC1)c1ccc([N+](=O)[O-])o1`: in series [1], the TBMIC came out at 3.1 µg/mL. Also, in series [2], the pIC50 was 3.55. Further, in series [3], the fraction unbound is 0.352. The Selectivity index in series [4] is 2.9.
On to `O=C(NC1CCc2ccccc21)c1ccc([N+](=O)[O-])o1` (stereo unspecified), for which the TBMIC in series [1] worked out at 3.1 µg/mL. Further, the pIC50 in series [2] was 3.58. Also, in series [3], the fraction unbound is 0.23. Moreover, the Selectivity index in series [4] is recorded as 3.3.
In the case of `COc1cccc(CNC(=O)c2ccc([N+](=O)[O-])o2)c1OC`, the TBMIC in series [1] stood at 1.2 µg/mL. The compound also had a pIC50 in series [2] of 3.33. For the same compound, the fraction unbound in series [3] was 0.356.
In series [1], `COc1ccc(NC(=O)c2ccc([N+](=O)[O-])o2)cc1` registered a TBMIC of 0.4 µg/mL. In series [2], the pIC50 is 3.80. Also, the fraction unbound in series [3] is 0.369. For the same compound, in series [4], the Selectivity index turned out to be 53.6.
Compound `O=C(Nc1cccnc1)c1ccc([N+](=O)[O-])o1` had a TBMIC in series [1] of 6.25 µg/mL. In addition, the negative logarithm of the IC50 (pIC50) in series [2] was 3.69. For the same compound, in series [3], the fraction unbound was 0.447. The Selectivity index in series [4] amounted to 2.1.
Turning to `O=C(Nc1cccc(OCc2ccccc2)c1)c1ccc([N+](=O)[O-])o1`, the TBMIC in series [1] turned out to be 12.5 µg/mL. This compound showed a negative-log IC50 (pIC50) in series [2] of 4.08. Moreover, the fraction unbound in series [3] is 0.13.
In series [1], `O=C(NC12CC3CC(CC(C3)C1)C2)c1ccc([N+](=O)[O-])o1` registered a TBMIC of 3.1 µg/mL. In series [2], the pIC50 was 3.77.
`COc1cccc2sc(NC(=O)c3ccc([N+](=O)[O-])o3)nc12`: the TBMIC in series [1] came out at 1.6 µg/mL. Further, the pIC50 in series [2] was 3.68. Also, the fraction unbound in series [3] is 0.257.
`COc1cccc(NC(=O)c2ccc(S(=O)(=O)c3ccccc3)o2)c1` displayed a TBMIC in series [1] of 6.25 µg/mL. The compound also had a negative-log IC50 (pIC50) in series [2] of 4.19. For the same compound, the fraction unbound in series [3] was 0.485. For the same compound, the Selectivity index in series [4] worked out at 4.1.
As for `O=C(Nc1ccccn1)c1ccc([N+](=O)[O-])o1`, in series [1], the TBMIC was found to be 3.12 µg/mL. In series [2], this compound showed a pIC50 of 3.64. Further, in series [3], the fraction unbound was 0.438. Moreover, the Selectivity index in series [4] is listed as 3.5.
In turn, `O=C(NCc1ccccn1)c1ccc([N+](=O)[O-])o1` yielded a TBMIC in series [1] of 0.8 µg/mL. This compound gave a pIC50 in series [2] of 3.32. Further, in series [3], the fraction unbound was 0.427.
With `O=C(NCc1ccccc1Cl)c1ccc([N+](=O)[O-])o1`, the TBMIC in series [1] came out at 1.6 µg/mL. Moreover, in series [2], the pIC50 was 4.27. In series [3], the fraction unbound was 0.313. Besides, the Selectivity index in series [4] worked out at 7.3.
In series [1], `COc1ccc(CCNC(=O)c2ccc([N+](=O)[O-])o2)cc1` displayed a TBMIC of 0.8 µg/mL. This compound showed a negative-log IC50 (pIC50) in series [2] of 4.23. Further, in series [3], the fraction unbound was 0.288. Moreover, in series [4], the Selectivity index is 25.6.
As to `COc1cccc(NC(=O)c2ccc([S+]([O-])c3ccccc3)o2)c1` (stereo unspecified), the TBMIC in series [1] turned out to be 6.25 µg/mL. Further, the fraction unbound in series [3] was 0.39. Moreover, in series [4], the Selectivity index amounted to 10.4.
The compound `O=C(NCc1ccco1)c1ccc([N+](=O)[O-])o1` had a TBMIC in series [1] of 6.25 µg/mL. The same compound showed a negative logarithm of the IC50 (pIC50) in series [2] of 3.61. In addition, the fraction unbound in series [3] is 0.38. Also, the Selectivity index in series [4] came to 0.7.
Turning to `COc1ccc(N(C)C(=O)c2ccc([N+](=O)[O-])o2)cc1`, the TBMIC in series [1] amounted to 6.25 µg/mL. The same compound showed a pIC50 in series [2] of 3.30. The fraction unbound in series [3] is 0.395. In addition, the Selectivity index in series [4] worked out at 4.
In series [1], `COc1cc(CNC(=O)c2ccc([N+](=O)[O-])o2)cc(OC)c1OC` showed a TBMIC of 0.8 µg/mL. In addition, the negative-log IC50 (pIC50) in series [2] was 3.73. In addition, the fraction unbound in series [3] was 0.344. Besides, the Selectivity index in series [4] is 29.5.
On to `COc1ccc(CNC(=O)c2ccc([N+](=O)[O-])o2)cc1`, for which, in series [1], the TBMIC came out at 0.1 µg/mL. Besides, the pIC50 in series [2] was 3.38. The fraction unbound in series [3] is 0.347. Besides, the Selectivity index in series [4] turned out to be 163.6.
For the compound `O=C(Nc1cccc(Br)c1)c1ccc([N+](=O)[O-])o1`, the TBMIC in series [1] was determined as 0.6 µg/mL. This compound showed a pIC50 in series [2] of 4.45. In series [3], the fraction unbound is 0.311. For the same compound, in series [4], the Selectivity index is listed as 9.6.
For `N#Cc1ccc(NC(=O)c2ccc([N+](=O)[O-])o2)cc1`, in series [1], the TBMIC worked out at 0.8 µg/mL. For the same compound, the pIC50 in series [2] is 3.41. Besides, in series [3], the fraction unbound was 0.249. Also, the Selectivity index in series [4] is 4.4.
Taken in the same sequence, the figures for `C[C@H](NC(=O)c1ccc([N+](=O)[O-])o1)c1ccccc1` were 1.6 µg/mL, 3.84, 0.259 and 16.
In the case of `O=C(Nc1ccccc1)c1ccc([N+](=O)[O-])o1`, the TBMIC in series [1] is 0.8 µg/mL. The compound also had a pIC50 in series [2] of 4.02. For the same compound, the fraction unbound in series [3] is 0.325. The Selectivity index in series [4] is recorded as 2.7.
As to `O=C(Nc1ccncc1)c1ccc([N+](=O)[O-])o1`, the TBMIC in series [1] was determined as 3.12 µg/mL. Further, the pIC50 in series [2] was 3.73. Further, the fraction unbound in series [3] was 0.446. In addition, the Selectivity index in series [4] is on record as 2.2.
Take `C[C@@H](NC(=O)c1ccc([N+](=O)[O-])o1)c1ccccc1`: the TBMIC in series [1] was determined as 3.1 µg/mL. For the same compound, the pIC50 in series [2] was 3.82. Moreover, the fraction unbound in series [3] was 0.289. For the same compound, the Selectivity index in series [4] was 7.6.
In series [1], `O=C(c1ccc([N+](=O)[O-])o1)N1CCc2ccccc21` registered a TBMIC of 0.8 µg/mL. Also, the fraction unbound in series [3] is 0.25. The Selectivity index in series [4] turned out to be 9.9.
Turning to `COc1ccc(CNC(=O)c2ccc([N+](=O)[O-])o2)c(OC)c1`, in series [1], the TBMIC stood at 0.4 µg/mL. In series [2], this compound showed a pIC50 of 3.95. For the same compound, the fraction unbound in series [3] was 0.409. Further, in series [4], the Selectivity index was determined as 13.5.
`O=C(Nc1cnccn1)c1ccc([N+](=O)[O-])o1`: the TBMIC in series [1] worked out at 6.25 µg/mL. In series [2], this compound showed a pIC50 of 3.16. The fraction unbound in series [3] is 0.528.
Turning to `O=C(Nc1cccc(O)c1)c1ccc([N+](=O)[O-])o1`, in series [1], the TBMIC was 1.6 µg/mL. Further, the pIC50 in series [2] was 3.50. Moreover, the fraction unbound in series [3] was 0.391. The Selectivity index in series [4] worked out at 7.8.
Take `O=C(NC1CCCc2ccccc21)c1ccc([N+](=O)[O-])o1` (stereo unspecified): in series [2], the pIC50 was 3.95.
In the case of `COc1cc(NC(=O)c2ccc([N+](=O)[O-])o2)ncn1`, in series [1], the TBMIC is 1.6 µg/mL. Also, in series [3], the fraction unbound was 0.469.
`COc1ccccc1CNC(=O)c1ccc([N+](=O)[O-])o1` yielded a TBMIC in series [1] of 1.6 µg/mL. The compound further gave a pIC50 in series [2] of 3.45. In addition, the fraction unbound in series [3] is 0.335.
For `O=C(NCCc1ccccc1)c1ccc([N+](=O)[O-])o1`, the TBMIC in series [1] worked out at 1.6 µg/mL. This compound gave a pIC50 in series [2] of 3.50. In addition, the fraction unbound in series [3] is 0.246. The Selectivity index in series [4] turned out to be 15.7.
